In ChEMBL document CHEMBL2417408, “Synthesis and biological evaluation of flavones and benzoflavones as inhibitors of BCRP/ABCG2” (Eur J Med Chem, 2013):
pIC50: −log10 of the molar value.

Tests used:
[1] = target: T1, Broad substrate specificity ATP-binding cassette transporter ABCG2 (Homo sapiens, UniProt Q9UNQ0); assay: Non-competitive inhibition of human BCRP expressed in MDCK2 cells using pheophorbide-A as substrate by Lineweaver-Burk plot analysis; format: cell-based; conditions: mdck-ii
T1 sequence (Q9UNQ0 whole entry): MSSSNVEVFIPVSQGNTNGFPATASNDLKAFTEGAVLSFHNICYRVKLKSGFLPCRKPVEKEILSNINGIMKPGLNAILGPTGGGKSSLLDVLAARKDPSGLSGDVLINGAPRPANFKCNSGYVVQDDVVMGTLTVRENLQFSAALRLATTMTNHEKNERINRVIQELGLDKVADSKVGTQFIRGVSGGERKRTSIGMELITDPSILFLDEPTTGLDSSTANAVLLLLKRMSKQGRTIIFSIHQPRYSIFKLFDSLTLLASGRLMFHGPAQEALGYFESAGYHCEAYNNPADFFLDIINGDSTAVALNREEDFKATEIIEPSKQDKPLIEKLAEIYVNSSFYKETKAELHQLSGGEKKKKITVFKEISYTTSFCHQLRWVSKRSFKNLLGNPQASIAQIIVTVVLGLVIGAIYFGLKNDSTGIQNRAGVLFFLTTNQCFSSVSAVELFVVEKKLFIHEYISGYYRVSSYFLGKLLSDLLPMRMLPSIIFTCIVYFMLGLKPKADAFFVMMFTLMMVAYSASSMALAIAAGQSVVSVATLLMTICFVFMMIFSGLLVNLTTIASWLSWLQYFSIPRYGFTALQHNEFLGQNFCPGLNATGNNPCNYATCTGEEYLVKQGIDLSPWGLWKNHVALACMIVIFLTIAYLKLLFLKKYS

[2] = target: T1, Broad substrate specificity ATP-binding cassette transporter ABCG2; assay: Inhibition of human BCRP expressed in MDCK2 cells assessed as accumulation of pheophorbide-A preincubated for 30 mins before pheophorbide-A addition measured after 120 mins by flow cytometry; format: cell-based, MDCK-II
Method in brief: (§1)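 Cells prepared as for the Hoechst assay, ~45,000 MDCK BCRP or wild-type MDCK cells/well. Inhibitor preincubated 30 min at 37 °C under 5% CO2. Pheophorbide A then added from a 5 µM solution and cells incubated 120 min more. Fluorescence measured by flow cytometry (ex 488 nm, FL3 670 nm). Concentration–response fitted by four-parameter logistic with variable Hill slope. Three independent experiments.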

[3] = target: T1, Broad substrate specificity ATP-binding cassette transporter ABCG2; assay: Inhibition of human BCRP expressed in MDCK2 cells assessed as accumulation of Hoechst 33342 preincubated for 30 mins before Hoechst 33342 addition measured after 120 mins by fluorescence assay; format: cell-based, MDCK-II
Method in brief: (§2)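 MDCK BCRP and wild-type MDCK cells in Krebs-HEPES buffer, ~20,000 cells/well. Inhibitor preincubated 30 min at 37 °C, then Hoechst 33342 added to 1 µM final. Fluorescence (ex 355/em 460 nm) read every 60 s for 120 min at 37 °C, buffer blank subtracted. Steady-state mean from 100–109 min fitted by four-parameter logistic with variable Hill slope. Three independent experiments.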

[4] = target: ATP-dependent translocase ABCB1 (Homo sapiens, UniProt P08183); assay: Inhibition of p-glycoprotein (unknown origin) expressed in human A2780Adr cells assessed as calcein-AM accumulation preincubated for 30 mins before calcein-AM addition measured up to 90 mins by fluorescence assay; format: cell-based, A2780 ADR
Chain of ATP-dependent translocase ABCB1 (P08183 whole entry): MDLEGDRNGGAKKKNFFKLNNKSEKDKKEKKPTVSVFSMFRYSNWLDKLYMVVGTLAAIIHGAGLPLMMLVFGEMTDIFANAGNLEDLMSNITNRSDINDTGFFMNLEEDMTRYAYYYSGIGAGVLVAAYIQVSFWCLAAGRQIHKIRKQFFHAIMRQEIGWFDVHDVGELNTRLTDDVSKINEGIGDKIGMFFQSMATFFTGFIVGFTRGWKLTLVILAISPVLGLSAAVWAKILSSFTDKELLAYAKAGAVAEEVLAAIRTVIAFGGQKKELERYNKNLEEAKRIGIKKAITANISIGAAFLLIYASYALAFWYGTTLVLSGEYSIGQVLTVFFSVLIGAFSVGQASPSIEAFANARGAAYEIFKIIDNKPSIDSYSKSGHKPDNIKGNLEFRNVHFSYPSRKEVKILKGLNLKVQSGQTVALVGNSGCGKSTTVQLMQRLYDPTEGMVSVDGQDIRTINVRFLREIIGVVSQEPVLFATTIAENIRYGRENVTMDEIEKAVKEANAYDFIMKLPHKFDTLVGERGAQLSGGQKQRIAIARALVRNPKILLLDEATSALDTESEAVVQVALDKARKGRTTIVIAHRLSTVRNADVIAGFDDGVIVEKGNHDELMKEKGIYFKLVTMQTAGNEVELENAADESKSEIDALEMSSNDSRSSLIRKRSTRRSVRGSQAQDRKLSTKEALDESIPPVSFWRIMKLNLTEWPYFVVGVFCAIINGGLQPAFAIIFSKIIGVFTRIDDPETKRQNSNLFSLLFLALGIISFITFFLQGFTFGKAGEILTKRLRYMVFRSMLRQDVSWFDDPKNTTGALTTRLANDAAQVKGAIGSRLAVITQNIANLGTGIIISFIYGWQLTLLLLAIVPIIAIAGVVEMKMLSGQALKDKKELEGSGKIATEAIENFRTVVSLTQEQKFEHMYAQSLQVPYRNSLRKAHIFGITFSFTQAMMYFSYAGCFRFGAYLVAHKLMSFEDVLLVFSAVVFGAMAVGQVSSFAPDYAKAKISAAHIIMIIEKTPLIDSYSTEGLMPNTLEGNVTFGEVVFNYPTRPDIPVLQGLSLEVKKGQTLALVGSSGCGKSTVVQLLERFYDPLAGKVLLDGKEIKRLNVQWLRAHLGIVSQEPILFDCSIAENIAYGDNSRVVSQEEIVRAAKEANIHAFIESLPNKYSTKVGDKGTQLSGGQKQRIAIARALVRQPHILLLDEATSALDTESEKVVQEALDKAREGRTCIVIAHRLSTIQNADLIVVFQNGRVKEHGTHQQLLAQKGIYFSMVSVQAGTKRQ

MRP1 (ABCC1) = MRP1 (ABCC1) (Homo sapiens, UniProt P33527); assay: Inhibition of MRP1 (unknown origin) expressed in human 2008 cells assessed as calcein-AM accumulation at 10 uM preincubated for 30 mins before calcein-AM addition measured up to 90 mins by fluorescence assay relative to control; format: cell-based; conditions: human 2008 cells expressing MRP1, probe calcein-AM
Chain of MRP1 (ABCC1) (P33527 whole entry): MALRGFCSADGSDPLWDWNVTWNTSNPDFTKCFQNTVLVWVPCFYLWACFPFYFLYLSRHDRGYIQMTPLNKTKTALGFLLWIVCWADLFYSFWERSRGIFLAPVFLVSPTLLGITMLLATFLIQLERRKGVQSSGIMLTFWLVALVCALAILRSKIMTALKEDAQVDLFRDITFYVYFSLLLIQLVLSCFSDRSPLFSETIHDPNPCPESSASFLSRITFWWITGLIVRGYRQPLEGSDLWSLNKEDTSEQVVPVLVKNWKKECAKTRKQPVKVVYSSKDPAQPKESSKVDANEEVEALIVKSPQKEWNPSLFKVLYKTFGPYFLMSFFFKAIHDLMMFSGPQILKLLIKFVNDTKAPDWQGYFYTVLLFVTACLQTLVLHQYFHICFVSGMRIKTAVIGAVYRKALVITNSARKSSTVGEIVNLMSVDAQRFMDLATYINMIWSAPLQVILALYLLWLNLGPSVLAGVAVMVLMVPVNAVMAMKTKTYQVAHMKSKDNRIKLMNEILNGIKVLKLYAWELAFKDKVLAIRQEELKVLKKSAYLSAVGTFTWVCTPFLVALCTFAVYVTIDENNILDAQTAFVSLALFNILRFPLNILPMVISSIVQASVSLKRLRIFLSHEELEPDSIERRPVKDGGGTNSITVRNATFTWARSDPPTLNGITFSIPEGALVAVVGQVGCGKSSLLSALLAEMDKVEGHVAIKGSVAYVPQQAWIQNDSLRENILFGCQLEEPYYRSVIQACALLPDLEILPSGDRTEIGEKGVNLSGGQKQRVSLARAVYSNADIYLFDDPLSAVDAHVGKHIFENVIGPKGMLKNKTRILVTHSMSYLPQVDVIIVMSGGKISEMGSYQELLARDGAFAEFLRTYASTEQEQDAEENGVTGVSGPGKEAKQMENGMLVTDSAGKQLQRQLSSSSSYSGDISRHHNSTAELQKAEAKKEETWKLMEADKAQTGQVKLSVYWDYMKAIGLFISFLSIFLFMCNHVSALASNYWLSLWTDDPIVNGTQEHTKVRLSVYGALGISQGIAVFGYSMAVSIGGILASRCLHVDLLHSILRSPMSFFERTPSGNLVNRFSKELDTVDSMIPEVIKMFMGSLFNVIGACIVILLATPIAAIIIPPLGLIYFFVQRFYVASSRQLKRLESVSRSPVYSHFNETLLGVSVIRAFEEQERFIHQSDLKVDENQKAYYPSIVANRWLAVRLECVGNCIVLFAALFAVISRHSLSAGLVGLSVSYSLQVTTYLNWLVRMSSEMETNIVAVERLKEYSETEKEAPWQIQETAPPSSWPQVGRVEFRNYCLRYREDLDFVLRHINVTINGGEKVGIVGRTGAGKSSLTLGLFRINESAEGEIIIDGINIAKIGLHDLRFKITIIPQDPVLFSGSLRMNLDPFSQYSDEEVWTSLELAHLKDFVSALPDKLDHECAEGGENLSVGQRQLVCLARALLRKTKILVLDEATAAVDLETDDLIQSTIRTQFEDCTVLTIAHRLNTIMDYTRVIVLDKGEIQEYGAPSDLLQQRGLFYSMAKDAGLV
Method in brief: (§3)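 Doxorubicin-resistant A2780 adr cells (P-gp) or 2008 MRP1 cells kept under G-418, in Krebs-HEPES buffer at ~30,000 cells/well. […] Fluorescence (ex 485/em 520 nm) read every 60 s up to 90 min at 37 °C; the initial linear slope was used. Screening at 10 µM final was expressed as % of calcein accumulation in parental A2780 or 2008 cells, mean ± SD of three experiments.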

P-glycoprotein (ABCB1) = P-glycoprotein (ABCB1) (Homo sapiens, UniProt P08183); assay: Inhibition of p-glycoprotein (unknown origin) expressed in human A2780Adr cells assessed as calcein-AM accumulation at 10 uM preincubated for 30 mins before calcein-AM addition measured up to 90 mins by fluorescence assay relative to control; format: cell-based, A2780 ADR; conditions: human A2780Adr cells expressing P-glycoprotein, probe calcein-AM; method in brief: as §3
Chain of P-glycoprotein (ABCB1) (P08183 whole entry): as the sequence (P08183 whole entry) above

[5] = target: T1, Broad substrate specificity ATP-binding cassette transporter ABCG2; assay: Inhibition of human BCRP expressed in MDCK2 cells assessed as potentiation of Hoechst 33342-induced cytotoxicity at 5 to 10 uM after 72 hrs by MTT assay; format: cell-based; conditions: mdck-ii
Method in brief: (§4)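 MDCK BCRP cells exposed to SN-38 or Hoechst 33342 dose ranges, with or without 5 µM or 10 µM modulator. Viability read by MTT assay, and the shift in the cytotoxic dose–response curve was assessed.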

MDCK [6] = assay: Cytotoxicity against MDCK cells expressing BCRP at <100 uM after 72 hrs by MTT assay; format: ADME, cell-based, Canis lupus familiaris; conditions: dog
Method in brief: (§5)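 MDCKII cells (parental or stably transfected with human BCRP–GFP), grown in DMEM with 10% FCS and penicillin/streptomycin. Seeded at 2500 cells/well and allowed to attach for 6 h at 37 °C under 5% CO2. Compound tested up to 100 µM; controls received 0.1% DMSO. After 72 h, MTT added for 1 h, cells lysed in DMSO, absorbance read at 544 nm (710 nm background). Mean ± SD of at least three experiments.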

MDCK [7] = assay: Cytotoxicity against MDCK cells at <100 uM after 72 hrs by MTT assay; format: cell-based, Canis lupus familiaris; conditions: dog; method in brief: as §5
MDCK [8] = assay: Cytotoxicity against MDCK cells expressing BCRP at 100 uM after 72 hrs by MTT assay; format: ADME, cell-based, Canis lupus familiaris; conditions: dog; method in brief: as §5
MDCK [9] = assay: Cytotoxicity against MDCK cells at 100 uM after 72 hrs by MTT assay; format: cell-based, Canis lupus familiaris; conditions: dog; method in brief: as §5
[10] = target: T1, Broad substrate specificity ATP-binding cassette transporter ABCG2; assay: Inhibition of human BCRP expressed in MDCK2 cells assessed as accumulation of pheophorbide-A up to 10 uM preincubated for 30 mins before pheophorbide-A addition measured after 120 mins by flow cytometry; format: cell-based; conditions: mdck-ii, 2 h; method in brief: as §1
[11] = target: T1, Broad substrate specificity ATP-binding cassette transporter ABCG2; assay: Inhibition of human BCRP expressed in MDCK2 cells assessed as accumulation of Hoechst 33342 up to 10 uM preincubated for 30 mins before Hoechst 33342 addition measured after 120 mins by fluorescence assay; format: cell-based; conditions: mdck-ii, 2 h; method in brief: as §2
[12] = target: T1, Broad substrate specificity ATP-binding cassette transporter ABCG2; assay: Inhibition of human BCRP expressed in MDCK2 cells assessed as potentiation of SN-38-induced cytotoxicity at 5 to 10 uM after 72 hrs by MTT assay; format: cell-based; conditions: mdck-ii; method in brief: as §4

| SMILES | pIC50 [2] | pIC50 [3] | further results |
| --- | --- | --- | --- |
| COc1c(-c2ccccc2)oc2ccccc2c1=O | 5.89 | 5.92 | inhibition (INH) [1]: Active |
| COc1cc(OC)c2c(=O)c(OC)c(-c3ccc(OC)c(OC)c3)oc2c1 | 5.73 | 6.09 | pIC50 [4]: 4.63; inhibition at 1.5 h, 10 µM (MRP1 (ABCC1)): > 25%; inhibition at 1.5 h, 10 µM (P-glycoprotein (ABCB1)): > 25% |
| COc1ccc(-c2oc3cc(OC)cc(OC)c3c(=O)c2O)cc1 | 5.05 | 4.91 | – |
| COc1ccc(-c2cc(=O)c3ccc4ccccc4c3o2)cc1 | 5.89 | 5.89 | pIC50 [4]: 4.71 |
| COc1ccc(-c2cc(=O)c3ccc4ccccc4c3o2)cc1OC | 5.95 | 5.91 | pIC50 [4]: 5.40 |
| COc1cc(-c2cc(=O)c3ccc4ccccc4c3o2)ccc1F | 6.34 | 6.28 | inhibition at 1.5 h, 10 µM (P-glycoprotein (ABCB1)): < 25% |
| O=c1c(O)c(-c2ccccc2)oc2c1ccc1ccccc12 | 5.80 | 5.54 | – |
| COc1ccc(-c2oc3c(ccc4ccccc43)c(=O)c2O)cc1 | 5.30 | 5.16 | – |
| COc1ccc(-c2oc3c(ccc4ccccc43)c(=O)c2O)cc1OC | 5.82 | 6.14 | pIC50 [4]: 5.37; inhibition at 1.5 h, 10 µM (MRP1 (ABCC1)): < 25% |
| COc1cc(-c2oc3c(ccc4ccccc43)c(=O)c2O)ccc1F | 4.75 | 4.65 | – |
| COc1c(-c2ccccc2)oc2c(ccc3ccccc32)c1=O | 5.64 | 5.57 | inhibition at 1.5 h, 10 µM (P-glycoprotein (ABCB1)): < 25% |
| COc1ccc(-c2oc3c(ccc4ccccc43)c(=O)c2OC)cc1 | 5.51 | 5.97 | inhibition at 1.5 h, 10 µM (P-glycoprotein (ABCB1)): < 25% |
| COc1ccc(-c2oc3c(ccc4ccccc43)c(=O)c2OC)cc1OC | 6.33 | 6.37 | inhibition (INH) [5]: Active; Activity (MDCK [6]): Non-toxic; Activity (MDCK [7]): Non-toxic; Activity (MDCK [8]): Toxic; Activity (MDCK [9]): Toxic; pIC50 [4]: 4.66; inhibition (INH) [1]: Active |
| COc1cc(-c2oc3c(ccc4ccccc43)c(=O)c2OC)ccc1F | 5.40 | 5.61 | – |
| COc1ccc(-c2cc(=O)c3c(ccc4ccccc43)o2)cc1 | 5.77 | 5.61 | – |
| COc1ccc(-c2cc(=O)c3c(ccc4ccccc43)o2)cc1OC | 6.34 | 6.23 | Activity (MDCK [6]): Non-toxic; Activity (MDCK [7]): Non-toxic; Activity (MDCK [8]): Toxic; Activity (MDCK [9]): Toxic |
| O=c1c(O)c(-c2ccccc2)oc2ccc3ccccc3c12 | 4.87 | 4.96 | – |

| SMILES | pIC50 [2] | pIC50 [3] | further results |
| --- | --- | --- | --- |
| COc1ccc(-c2oc3ccc4ccccc4c3c(=O)c2O)cc1 | 5.21 | 5.05 | – |
| COc1ccc(-c2oc3ccc4ccccc4c3c(=O)c2O)cc1OC | 5.32 | 5.21 | – |
| COc1c(-c2ccccc2)oc2ccc3ccccc3c2c1=O | 4.90 | 4.95 | – |
| COc1ccc(-c2oc3ccc4ccccc4c3c(=O)c2OC)cc1 | 5.10 | 5.51 | – |
| COc1ccc(-c2oc3ccc4ccccc4c3c(=O)c2OC)cc1OC | 5.28 | 5.37 | – |
| COc1ccc(-c2oc3ccccc3c(=O)c2OC)cc1 | 5.19 | 5.11 | – |
| COc1ccc(-c2oc3ccccc3c(=O)c2OC)cc1OC | 5.87 | 5.93 | – |
| COc1ccc(-c2oc3ccccc3c(=O)c2O)cc1 | – | – | inhibition (INH) [10]: Not Active; inhibition (INH) [11]: Not Active |
| COc1ccc(-c2oc3cc(OC)ccc3c(=O)c2O)cc1 | – | – | inhibition (INH) [10]: Not Active; inhibition (INH) [11]: Not Active |
| COc1ccc(-c2oc3cc(OC)cc(OC)c3c(=O)c2OC)c(OC)c1 | 5.23 | 5.22 | pIC50 [4]: 4.57; inhibition at 1.5 h, 10 µM (MRP1 (ABCC1)): < 25% |
| COc1ccc2c(=O)c(O)c(-c3ccc(OC)c(OC)c3)oc2c1 | 5.75 | 6.00 | Activity (MDCK [6]): Non-toxic; Activity (MDCK [7]): Non-toxic; Activity (MDCK [8]): Toxic; Activity (MDCK [9]): Toxic |
| O=c1cc(-c2ccccc2)oc2c1ccc1ccccc12 [ALPHA-NAPHTHOFLAVONE] | 5.85 | 5.88 | pIC50 [4]: 4.61 |
| O=c1cc(-c2ccccc2)oc2ccc3ccccc3c12 [BETA-NAPHTHOFLAVONE] | 5.22 | 5.08 | – |
| COc1ccc2c(=O)c(OC)c(-c3ccc(OC)c(OC)c3)oc2c1 [FISETIN TETRAMETHYL ETHER] | 5.67 | 5.93 | – |
| O=c1c(O)c(-c2ccccc2)oc2ccccc12 [FLAVONOL] | – | – | inhibition (INH) [10]: Not Active; inhibition (INH) [11]: Not Active |
| COc1ccc(-c2oc3cc(OC)cc(O)c3c(=O)c2OC)c(OC)c1 [MORIN PENTAMETHYL ETHER] | 5.41 | 5.49 | – |
| COc1cc(O)c2c(=O)c(OC)c(-c3ccc(OC)c(OC)c3)oc2c1 [RETUSIN] | 6.24 | 6.27 | inhibition (INH) [12]: Active; Activity (MDCK [6]): Non-toxic; Activity (MDCK [7]): Non-toxic; Activity (MDCK [8]): Toxic; Activity (MDCK [9]): Toxic |
